Screening results: PubChem BioAssay, Johns Hopkins Ion Channel Center
Rows were chosen to be rich in hits. Some 3.7% of all compounds tested hit in one or more screens of this group.
KCNK3 inh – human KCNK3 channel inhibition, primary screen; AID 602410; 0.84% of 340,000 active; B-score at 10 µM; O14649; CHO-KCNK3 thallium flux, FluxOR fluorescence; hits give low values;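 active = B-score under library mean minus 4 SD, starting fluorescence ratio at most library mean plus 5 SD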;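 also: more negative B-score means stronger inhibition of thallium flux through KCNK3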
KCNQ1 inh – inhibitors of human KCNQ1 potassium channel; 1.3% of 310,000 active; B-score at 10 µM; P51787; AID 2642; CHO-K1 KCNQ1, FluxOR thallium flux fluorescence; hits give high values;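 active = compounds whose thallium flux B-score, printed positive for inhibition, exceeds three library SD while starting fluorescence stays within three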;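 also: channel opened by potassium depolarization with thallium stimulus after 20 min compound exposure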
KCNK9 inh – inhibitors of human KCNK9 two-pore domain potassium channel. Q9NPC2. HEK293 KCNK9, FluxOR thallium flux fluorescence; hits give low values. B-score at 10 µM. 1.2% of 310,000 active. AID 488922;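 active = ratio B-score over 3 SD below the library mean, with starting fluorescence within 5 SD of its mean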;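 also: negative B-score means less thallium flux so channel inhibition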
KCNQ1 act – potentiators or activators of human KCNQ1 potassium channel; CHO-K1 KCNQ1, thallium flux FluxOR fluorescence; hits give high values; B-score at 10 µM; 0.35% of 310,000 active;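 active = fluorescence ratio B-score, a plate-corrected score, at least three library SD, with initial intensity B-score within 5 SD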
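Schedule – 37 °C overnight plating, 90-min dark dye load, 20-min compound pretreatment · System – stable KCNQ1 CHO-K1 line · Probe or stimulus – thallium- and potassium-containing depolarizing buffer · Measured by – kinetic FluxOR fluorescence, 10 s baseline plus 110 s post-stimulus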
hERG protect – compounds protecting human hERG from proarrhythmic drug block; activation (rescue from dofetilide block), less the hit threshold, % at 10 µM; AID 1511; 0.51% of 310,000 active; Q12809; CHO-hERG, FluxOR thallium flux, dofetilide IC70 present;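 active = activation above the mean of controls blocked by dofetilide plus 5 SD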;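 also: thallium influx through hERG after potassium depolarization seen as dye fluorescence rise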
Kir21 inh – inhibitors of mouse Kir2.1 inward-rectifier potassium channel; B-score at 10 µM; 0.85% of 310,000 active; HEK293-Kir2.1, FluxOR thallium flux fluorescence; hits give low values; P35561;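 active = fluorescence ratio B-score at or below minus 3 SD of library scores, with starting-brightness B-score within 2 SD, cut at about -4.2 in these data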;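 also: channel flux triggered by added potassium and thallium sulfate stimulus; B-score of peak minus minimum fluorescence over baseline after thallium stimulus; more negative B-score means stronger Kir2.1 block with less thallium influx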
Target sequence (P35561 whole entry, looked up): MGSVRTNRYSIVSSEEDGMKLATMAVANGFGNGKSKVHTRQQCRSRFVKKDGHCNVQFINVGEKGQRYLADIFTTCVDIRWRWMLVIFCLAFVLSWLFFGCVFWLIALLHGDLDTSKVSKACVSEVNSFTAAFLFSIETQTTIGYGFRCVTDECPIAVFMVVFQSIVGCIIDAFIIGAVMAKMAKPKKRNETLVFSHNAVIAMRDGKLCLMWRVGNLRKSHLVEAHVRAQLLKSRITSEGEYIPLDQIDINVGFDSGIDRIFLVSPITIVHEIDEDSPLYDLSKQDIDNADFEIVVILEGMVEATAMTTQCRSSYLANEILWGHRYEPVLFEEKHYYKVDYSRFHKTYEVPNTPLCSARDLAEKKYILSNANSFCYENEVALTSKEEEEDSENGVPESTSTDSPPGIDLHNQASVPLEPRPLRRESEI
Numbers without * were called inactive; i = inactive; x = no result shown.

SMILES	KCNK3 inh	KCNQ1 inh	KCNK9 inh	KCNQ1 act	hERG protect	Kir21 inh
CCn1c(CNc2ccc(Cl)cc2)nnc1SCc1ccc(Cl)cc1	i	i	i	i	-7	-5*
O=[N+]([O-])c1cc(C=Nc2cccc3c(O)cccc23)ccc1Cl	x	7*	i	i	-8	-1.4
Cc1cc(NC(=O)COC(=O)c2nccnc2N)n(-c2ccccc2)n1	i	i	i	i	-14	2
O=C(C=Cc1ccc2c(c1)OCO2)c1ccccc1	i	x	x	x	x	x
O=C1C(Cc2ccccc2)Nc2ncnc(N3CCc4ccccc4C3)c2N1Cc1ccc(Br)cc1 (stereo unspecified)	x	i	-7.7*	i	-13	0.97
COc1ccccc1NC(=O)Nc1ccc(-n2ccc(C(F)(F)F)n2)cc1	i	i	-7.8*	i	-7	-0.01
COc1ccc(CCN2C(=O)CSC2=S)cc1OC	i	i	i	i	4.7*	0.96
CCOC(=O)c1cc(C#N)c(N2CCCC2)nc1-c1ccccc1	i	i	i	i	-1	-0.45
C#CCN(C(=O)c1cc(COc2cccc(C(F)(F)F)c2)on1)C1CCCCC1	i	i	i	i	-11	-0.31
COc1ccc(CCCc2nnc(SCC(=O)Nc3ccc(C)c(C)c3)o2)cc1	i	i	i	i	-7	-0.41
Cc1ccc(CNC(=O)c2ccc3c(=O)[nH]c4c(C(=O)NCC5CCCO5)sc(=S)n4c3c2)cc1 (stereo unspecified)	i	10*	i	i	-9	-0.13
O=C(NC(=Nc1nc2ccccc2o1)NC(=O)c1ccccc1)c1ccccc1	i	i	i	i	-9	-0.19
CC1CN(Cc2cc(=O)oc3cc(O)ccc23)CC(C)O1 (stereo unspecified)	i	i	i	i	-7	-0.45
CCc1cccc(NS(=O)(=O)c2c(C)nc3sc(CC)nn3c2=O)c1	i	x	x	x	x	x
CCCn1c(=O)c(C(=O)Nc2ncccc2C)c(O)c2ccccc21	i	i	i	i	-6	0.15
O=C(O)CN1C(=O)c2cccc(Oc3ccc(Cl)cc3)c2C1=O	i	i	-6.8*	i	-8	0.1
O=C(NCc1ccco1)c1sc(=S)n2c1[nH]c(=O)c1ccccc12	i	7*	i	i	-9	0.77
O=C(CCNc1ccc(Cl)c(C(F)(F)F)c1)c1ccco1	i	i	-7.3*	i	-12	-0.42
Cc1cccc(N2CCN(S(=O)(=O)c3ccc4c(c3)CC(C)N4C(=O)C3CC3)CC2)c1C (stereo unspecified)	i	6*	i	i	-7	0.54
Cc1ccc(C(=O)Nc2cccc(C(=O)NCc3ccccc3)c2)o1	i	i	i	i	-10	-0.74
Cc1nc2nc(-c3ccc(Cl)cc3)cn2nc1C	i	i	i	i	-3	-1.1
COc1ccc(OC(C)C(=O)NCCC2=CCCCC2)cc1 (stereo unspecified)	i	i	i	i	-6	-6.4*
CCN1C(=O)/C(=C/c2ccc(C)s2)NC1=S	i	i	i	10*	10*	-0.11
CCOC(=O)c1cn(Cc2ccccc2)nc1-c1ccccc1	i	i	i	i	-8	1.6
CCOC(=O)c1sc2ncnc(NCc3ccco3)c2c1C	i	i	i	37*	16*	-1.2
Cc1[nH]n(-c2ncc(-c3ccccc3)s2)c(=O)c1C(c1ccc(Br)cc1)C(C#N)C#N (stereo unspecified)	i	i	i	i	-11	-5.6*
C=CCn1c(O)c(N=NC(=S)Nc2ccccc2F)c2ccccc21	i	i	i	48*	102*	-2.6
S=C(N/N=C/c1ccc(Cl)cc1)N1CCOCC1	i	i	i	i	8.6*	0
CCOc1ccc2nc(-c3cc(NC(C)=O)ccc3O)sc2c1	i	i	i	i	-15	-0.61
Cc1ccc2c(c1)N(CC(=O)Nc1ccccc1F)C(=O)C(C)O2 (stereo unspecified)	i	x	x	x	x	x
